Only some compounds are listed: those with a hit (about 1.4% of all), similar ones and a draw of the others.
NR1D1 modulator – Rev-erb alpha (human) modulation | P20393 | Rev-erbα–FITC-DNA binding, fluorescence polarization, 90 min | activity, % at 10 µM | 370,000 tested, 0.79% active;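 active = activity above about 14%, limit read from the data; passing the limit was not always enough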;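 also: 0% = DMSO wells with 35 nM protein and 100% = DMSO wells with 750 nM protein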
Target sequence (P20393 whole entry, looked up): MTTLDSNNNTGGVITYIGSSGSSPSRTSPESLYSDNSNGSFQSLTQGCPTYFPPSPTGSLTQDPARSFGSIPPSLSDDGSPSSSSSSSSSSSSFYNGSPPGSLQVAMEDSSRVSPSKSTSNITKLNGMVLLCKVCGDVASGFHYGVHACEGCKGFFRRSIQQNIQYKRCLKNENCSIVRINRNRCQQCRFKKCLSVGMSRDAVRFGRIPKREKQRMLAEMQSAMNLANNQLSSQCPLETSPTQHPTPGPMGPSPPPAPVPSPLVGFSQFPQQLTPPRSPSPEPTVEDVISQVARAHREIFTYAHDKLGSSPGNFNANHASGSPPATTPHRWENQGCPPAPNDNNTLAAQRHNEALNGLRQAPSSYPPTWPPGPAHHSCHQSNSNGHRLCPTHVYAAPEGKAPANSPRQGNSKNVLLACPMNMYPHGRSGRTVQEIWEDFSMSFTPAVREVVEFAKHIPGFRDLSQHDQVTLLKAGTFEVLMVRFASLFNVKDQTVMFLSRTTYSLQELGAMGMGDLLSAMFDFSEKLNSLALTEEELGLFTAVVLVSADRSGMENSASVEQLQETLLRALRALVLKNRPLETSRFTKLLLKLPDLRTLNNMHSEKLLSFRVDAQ
NR2E3 ag-1 – agonists of human nuclear receptor NR2E3. GST-NR2E3/biotin-RetCOR TR-FRET, 1536-well. inhibition of corepressor binding, % at 4.78 µM. 320,000 tested, 0.12% active;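 active = percent inhibition above the cutoff of mean plus 3 SD of all tested compounds, set per screening campaign, cut at about 20% in these data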;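 also: 0% = DMSO wells and 100% = biotin wells as full block of FRET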
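Material: NR2E3–RetCOR corepressor complex / Amount: 1.35 nM GST-NR2E3 / Medium: Tris pH 7.5 / Compound: single nominal compound dose of 4.8 µM / Incubation: 5 h at 4 °C / Technique: TR-FRET, Eu(K)-anti-GST donor, streptavidin-D2 acceptor, ex 340, em 617/671 nm / Read-out basis: percent loss of FRET ratio relative to control wells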
PG9 binder – PG9 antibody binding by small molecule; TR-FRET gp120-PG9 antibody binding; 360,000 tested, 0.43% active; AID 624416; inhibition, % at 6.7 µM; in the data active = inhibition above about 8.5%
NR2E3 ag-2 – activates human NR2E3 receptor; Q9Y5X4; CHO-S Gal4-NCOR/VP16-NR2E3 two-hybrid, luciferase; inhibition of corepressor binding, % at 3.98 µM; 360,000 tested, 0.35% active; AID 602229;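 active = inhibition above the mean of all tested compounds plus 3 SD, cut at about 70% in these data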;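 also: 0% = DMSO with NR2E3 transfected cells and 100% = cells lacking NR2E3 construct; higher means lower luciferase signal from less NR2E3 corepressor binding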
NR1D1 mod conf – Rev-erb alpha (human) modulation, hit confirmation; shares compounds with NR1D1 modulator; Rev-erb alpha FITC-DNA binding, fluorescence polarization, 90 min; activation, % at 25 µM; 3,000 tested, 61% active; AID 1259319;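 active = activation at or above a set limit, or at least 3 SD above the negative control mean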;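 also: 0% = 35 nM protein with DMSO and 100% = 750 nM protein high control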
RORg counter – counter-screen for Rev-erb alpha modulators: RORgamma DNA binding; shares compounds with NR1D1 modulator; purified RORgamma protein-FITC-DNA binding, fluorescence polarization; IC50, µM; 910 tested, 8% active; AID 1259320;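 active = Compounds whose fitted half-maximal concentration for disrupting protein-DNA binding is below 10 micromolar; the record names Rev-erb in its text, so the target is in doubt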
The depositor's hits bear a star; i = inactive; nt = no result given.

SMILES | NR1D1 modulator | NR2E3 ag-1 | PG9 binder | NR2E3 ag-2 | NR1D1 mod conf | others
C[C@@H]1OC(C2CCCCC2)N(C)[C@H]2C[C@H]3c4[nH]c5cccc(-c6ccccc6)c5c4CCN3C[C@@H]12 (stereo partly specified) | 11.3 | nt | nt | nt | nt
CCCCCCCCN1[C@@H](CC(=O)O)c2cc(C(F)(F)F)ccc2S1(=O)=O | -2.2 | 1.8 | 0.7 | 29.1 | nt
O=C(CCc1ccccc1)Nc1ccnn1C1CCN(C/C=C/c2ccccc2)CC1 | -2.5 | -0.2 | 0.5 | -35.0 | nt
COc1ccc(C2=NS(=O)(=O)N(C)C(C(=O)Nc3ccc4c(c3)OCO4)=C2)cc1 | 2.8 | 1.4 | 1.2 | 28.0 | nt
O=C(Nc1ccon1)c1sc2cc(Cl)ccc2c1Cl | 24.9* | -12.9 | -1.9 | 8.3 | 14.6
Cn1c(Cc2cccs2)nnc1SCC(=O)Nc1ccc2c(c1)OCCO2 | -6.6 | nt | nt | nt | nt
CCOc1ccc(-n2c(SCC(=O)Nc3ccc(Br)cc3)nc3n[nH]c(C)c3c2=N)cc1 | 13.6 | 6.7 | 5.0 | -1.3 | nt
O=C(NCCCN1CCOCC1)c1ccc2c(c1)N(Cc1ccc(F)cc1)CCS2 | -2.7 | 1.9 | -1.0 | -47.2 | nt
Cc1cc(N2CCN(C(=O)OC(C)(C)C)C[C@H]2C)ccc1Br | 14.8* | nt | -0.8 | nt | 3.6
O=C(NCc1cc(C(F)(F)F)ccc1Cl)c1cccc2c1C(=O)c1ccc(Cl)cc1S2(=O)=O | 31.7* | nt | -1.0 | nt | 49.5* | RORg counter=>40
COc1ccc(C2CC(c3ccccc3O)=NN2C(=O)c2ccccc2)cc1OC (stereo unspecified) | -1.7 | -1.6 | -0.6 | -0.1 | nt
CNC(=S)N(Cc1ccc(OC)cc1)Cc1cc2cc(C)ccc2[nH]c1=O | 40.5* | -1.2 | 0.2 | -26.9 | 24.9*
COc1ccc(S[C@]2(C(=O)N(C)C)CC(=O)N(C(=O)Nc3ccc(C)c(Cl)c3)[C@@H]2c2ccc(OC)cc2)cc1 | 8.9 | nt | nt | nt | nt
Cc1ccc(NC(=O)[C@H]2CC(=O)O[C@@H]2c2ccccc2)c(C)c1 | 5.6 | nt | nt | nt | nt
COc1cc2c(cc1OC)-c1cc3ccc4c(c3c[n+]1CC2)OCO4 | 26.8* | -4.0 | -10.8 | -47.0 | 44.5* | RORg counter=>40
Cc1ccc2[nH]cc(S(=O)(=O)c3ccc(C)c(C)c3)c(=O)c2c1 | 56.2* | -4.0 | -2.3 | 11.6 | 33.2* | RORg counter=>40
O=C(CSc1nnc(-c2ccccc2)n1-c1ccc(Cl)cc1)Nc1ccc2cn[nH]c2c1 | -1.1 | nt | nt | nt | nt
S=c1nc(C2CCCCC2)[nH]c2ccccc12 | 16.4* | 18.1 | 8.2 | 19.6 | 12.7
COCCCNC(=O)C[C@H]1C[C@@]2(C(=O)OC)C(=C[C@H](C(C)(C)C)O[C@@H]2C)N(Cc2ccco2)C1=O | 5.7 | nt | nt | nt | nt
CCCCOc1cccc(C(=O)NCCc2ccccc2-c2ccccc2CCC(=O)NCc2ccccc2)c1 | -4.3 | nt | nt | nt | nt
CC1CC(C)CN(CCCNS(=O)(=O)c2cc3c(cc2Br)CCN3C(=O)C2CC2)C1 (stereo unspecified) | -1.9 | nt | nt | nt | nt
O=C(CN1CCC(NC(=O)Nc2ccc(Cl)cc2)CC1)Nc1ccc2c(c1)OCCO2 | -0.2 | nt | nt | nt | nt
CCc1sc2nc(SCC(=O)Nc3cc(C)on3)n(-c3cccc(OC)c3)c(=O)c2c1C | 34.0* | 2.5 | 7.8 | -14.2 | 22.3*
COc1ccc(-c2nnc3ccc(SCC(=O)Nc4nc5ccccc5s4)nn23)cc1OC | 45.6* | -0.2 | -0.8 | 9.0 | 15.5
COc1ccc(CNC2CCC23CCC(C)CC3)cc1 (stereo unspecified) | -0.1 | nt | nt | nt | nt
SMILES | NR1D1 modulator | NR2E3 ag-1 | PG9 binder | NR2E3 ag-2 | NR1D1 mod conf | others
CN1C(=O)c2cc(NC(=O)c3cccc(F)c3)ccc2OC[C@@H]2O[C@H](CC(=O)NCc3ccccc3)CC[C@H]21 | -1.1 | nt | nt | nt | nt
CCOC(=O)c1c(NC(=O)CN(CC)CC)sc2c1CCC2 | 33.4* | 0.6 | -2.3 | -4.6 | -0.4
CC(C)c1nc2sc3c(SCC(N)=O)ncnc3c2c2c1CCC2 | 869.0* | -1.1 | -1.9 | 4.1 | 711.1* | RORg counter=>40
COc1ccc2[nH]cc(S(=O)(=O)c3ccc(F)cc3)c(=O)c2c1 | 2.2 | 2.2 | -0.5 | -16.0 | nt
COc1ccc(S[C@]2(C(=O)N(C)C)CC(=O)N(C(=O)CCc3ccccc3)[C@@H]2c2ccc(OC)cc2)cc1 | 1.9 | nt | nt | nt | nt
COc1ccc(NC(=O)C2Cc3c(-c4ccncc4)ccnc3O2)cc1OC (stereo unspecified) | 6.0 | nt | 0.3 | -6.4 | nt
Cc1cc(Nc2ccc(Cl)cc2)nc(-c2ccccc2O)n1 | 29.0* | nt | -2.1 | -26.9 | -2.4
O=C(NCCCc1ccccc1)[C@H](Cc1c[nH]c2ccccc12)NC1(C(=O)NCCc2c[nH]c3ccccc23)CCOCC1 | 1.5 | nt | nt | nt | nt
O=[N+]([O-])c1cc(-c2cnc3ccccc3n2)ccc1Cl | 92.7* | -3.6 | -1.9 | -33.3 | 68.4* | RORg counter=>40
COc1ccc2c(c1)CCCN2C(=O)C1CCCN(S(=O)(=O)c2c(C(C)C)cc(C(C)C)cc2C(C)C)C1 (stereo unspecified) | 12.7 | nt | nt | nt | nt
COc1ccc(-c2oc(=O)c3cc(OC)c(OC)cc3c2C#CC2(O)CCCCC2)cc1 | 27.0* | nt | -0.4 | 3.4 | -2.6
O=C(NC1CCCc2c1cnn2-c1ccc(F)cc1F)c1cccs1 (stereo unspecified) | -3.2 | nt | nt | nt | nt
CC(=O)c1cc2c(cc1N/C(=N/S(=O)(=O)c1ccc(Br)cc1)c1ccccc1)OCO2 | 96.8* | 2.4 | 0.1 | 9.6 | 16.7
CN1C(=O)CSC1=NCC12CC3CC(CC(C3)C1)C2 | 23.9* | 0.9 | -0.6 | 1.2 | 32.0* | RORg counter=>40
CCn1cc(CN(C)S(=O)(=O)c2cccc([N+](=O)[O-])c2)cn1 | 1.6 | 3.7 | -1.1 | -3.1 | nt
O=C(NN1C(=O)/C(=C/c2ccc(O)c([N+](=O)[O-])c2)SC1=S)c1ccccc1Cl | 16.9* | 3.7 | -2.2 | -41.2 | 27.6*
COc1ccc(/C=N\NC(=S)SCN2C(=O)C3CCC(C)(C2=O)C3(C)C)cc1 (stereo unspecified) | 1.1 | 0.3 | -0.9 | -7.0 | nt
CCN(CC)c1ccc2cc(C(N)=O)c(=O)oc2c1 | 8.8 | 4.3 | -1.6 | -20.4 | nt
Cc1cc(OC(C)C(=O)NCc2ccccn2)c2c(C)cc(=O)oc2c1 (stereo unspecified) | 1.9 | 0.8 | 0.0 | 19.8 | nt
CCCC1CCC2(CC1)CCC2OC(=S)NCc1cccc(OC)c1 (stereo unspecified) | 8.5 | nt | nt | nt | nt
CCN(CC)c1ccc2cc(C=O)c(=O)oc2c1 | 89.7* | -3.3 | -6.7 | -12.1 | 73.6* | RORg counter=>40
Cc1cccc(NC(=O)c2ccc3c(Cl)c4c(nc3c2)CCCC4)n1 | 23.8* | 2.5 | 2.9 | -11.5 | 10.8
COc1ccc2c(Cl)c(-c3nnc(SCC(=O)c4ccccc4)n3C)sc2c1 | 95.3* | -4.2 | 1.1 | 2.3 | 117.2* | RORg counter=i
N#Cc1c(N)oc(-c2cccs2)c1-c1cccs1 | 24.3* | 4.6 | 3.0 | -20.0 | 33.8*
Clc1ccc(N2CCN(c3ncnc4c3oc3ccccc34)CC2)cc1 | 36.7* | 4.3 | 0.2 | -1.8 | 12.0

Bioassay records deposited in PubChem by several laboratories.
